What was measured:
[1] = Apparent partion coefficient of compound was evaluated in octanol/buffer at pH of 7.4 at 37 degree Centigrade; assay type: physicochemical; conditions: pH 7.4
[2] = target: T1, Adrenergic receptor alpha-2 (Rattus norvegicus, UniProt P22086+P19328+P22909); test: Binding affinity against alpha-2 adrenergic receptor is the ability to inhibit the specific [3H]clonidine binding (0.4 nM) to rat isolated brain membranes by 50% was reported.; set-up: species or system Membrane
T1 sequence (P22086 whole entry): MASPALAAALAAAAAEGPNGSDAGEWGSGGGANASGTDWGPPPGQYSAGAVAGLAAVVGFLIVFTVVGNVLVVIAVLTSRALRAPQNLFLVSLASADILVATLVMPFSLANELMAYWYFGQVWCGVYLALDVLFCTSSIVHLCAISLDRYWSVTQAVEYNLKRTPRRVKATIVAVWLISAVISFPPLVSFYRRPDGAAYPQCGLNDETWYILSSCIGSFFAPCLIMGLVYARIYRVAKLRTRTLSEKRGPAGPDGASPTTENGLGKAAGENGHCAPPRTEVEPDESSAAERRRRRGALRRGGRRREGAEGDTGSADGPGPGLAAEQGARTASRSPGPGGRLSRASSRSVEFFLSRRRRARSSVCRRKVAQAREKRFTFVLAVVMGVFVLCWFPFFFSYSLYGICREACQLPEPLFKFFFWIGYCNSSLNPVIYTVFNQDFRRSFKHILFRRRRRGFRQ
T1 sequence (P19328 whole entry): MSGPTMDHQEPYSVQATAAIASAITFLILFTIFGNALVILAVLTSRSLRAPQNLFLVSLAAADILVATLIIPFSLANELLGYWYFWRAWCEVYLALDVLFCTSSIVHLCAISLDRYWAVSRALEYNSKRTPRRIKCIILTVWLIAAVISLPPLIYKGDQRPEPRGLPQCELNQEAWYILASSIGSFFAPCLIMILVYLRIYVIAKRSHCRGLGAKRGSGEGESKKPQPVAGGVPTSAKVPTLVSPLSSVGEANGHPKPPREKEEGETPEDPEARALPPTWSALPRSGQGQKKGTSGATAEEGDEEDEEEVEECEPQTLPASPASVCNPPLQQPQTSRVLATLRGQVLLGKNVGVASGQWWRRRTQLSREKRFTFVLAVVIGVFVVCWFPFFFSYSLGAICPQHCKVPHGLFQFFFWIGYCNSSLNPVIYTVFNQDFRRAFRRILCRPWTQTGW
T1 sequence (P22909 whole entry): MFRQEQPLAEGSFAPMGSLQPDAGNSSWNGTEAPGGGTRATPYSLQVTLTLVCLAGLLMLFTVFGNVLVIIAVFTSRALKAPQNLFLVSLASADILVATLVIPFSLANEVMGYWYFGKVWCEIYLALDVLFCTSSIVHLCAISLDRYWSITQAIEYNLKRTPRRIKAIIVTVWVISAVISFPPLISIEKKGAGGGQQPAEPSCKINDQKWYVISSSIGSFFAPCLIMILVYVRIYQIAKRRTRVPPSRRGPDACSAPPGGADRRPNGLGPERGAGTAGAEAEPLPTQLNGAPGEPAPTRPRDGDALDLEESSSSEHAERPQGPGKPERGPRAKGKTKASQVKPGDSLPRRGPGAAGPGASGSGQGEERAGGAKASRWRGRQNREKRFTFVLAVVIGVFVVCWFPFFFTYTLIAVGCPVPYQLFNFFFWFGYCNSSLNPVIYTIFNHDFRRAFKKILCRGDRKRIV
In short: (§1)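 Whole rat brain (minus cerebellum) from male Wistar rats (200–250 g), homogenized in ice-cold 50 mM Tris-HCl pH 7.7 and washed twice at 50000g. […] Bound ligand was collected by rapid filtration and counted. IC50 was derived by log-probit analysis.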

Rattus norvegicus [3] = test: Hypertensive activity (increase in arterial pressure to 60 mmHg)) after i.v. administration to pithed rats.
[4] = target: T2, Adrenergic receptor alpha-1 (Rattus norvegicus, UniProt P15823+P23944+P43140); test: Binding affinity against alpha-1 adrenergic receptor is the ability to inhibit the specific [3H]prazosin binding (0.2 nM) to rat isolated brain membranes by 50% was reported.
T2 sequence (P15823 whole entry): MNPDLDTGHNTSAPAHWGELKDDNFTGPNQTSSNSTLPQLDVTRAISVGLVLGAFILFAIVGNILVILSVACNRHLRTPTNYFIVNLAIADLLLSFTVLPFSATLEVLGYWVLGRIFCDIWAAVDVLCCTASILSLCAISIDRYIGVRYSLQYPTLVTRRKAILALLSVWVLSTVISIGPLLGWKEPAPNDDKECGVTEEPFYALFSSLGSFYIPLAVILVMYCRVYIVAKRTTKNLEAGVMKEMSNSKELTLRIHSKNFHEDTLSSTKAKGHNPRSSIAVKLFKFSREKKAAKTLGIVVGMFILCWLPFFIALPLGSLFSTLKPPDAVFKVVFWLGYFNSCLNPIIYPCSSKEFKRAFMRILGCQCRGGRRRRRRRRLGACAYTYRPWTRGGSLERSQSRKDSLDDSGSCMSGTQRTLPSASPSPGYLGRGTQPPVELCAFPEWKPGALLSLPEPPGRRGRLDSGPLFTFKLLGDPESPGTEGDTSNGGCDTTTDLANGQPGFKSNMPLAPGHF
T2 sequence (P23944 whole entry): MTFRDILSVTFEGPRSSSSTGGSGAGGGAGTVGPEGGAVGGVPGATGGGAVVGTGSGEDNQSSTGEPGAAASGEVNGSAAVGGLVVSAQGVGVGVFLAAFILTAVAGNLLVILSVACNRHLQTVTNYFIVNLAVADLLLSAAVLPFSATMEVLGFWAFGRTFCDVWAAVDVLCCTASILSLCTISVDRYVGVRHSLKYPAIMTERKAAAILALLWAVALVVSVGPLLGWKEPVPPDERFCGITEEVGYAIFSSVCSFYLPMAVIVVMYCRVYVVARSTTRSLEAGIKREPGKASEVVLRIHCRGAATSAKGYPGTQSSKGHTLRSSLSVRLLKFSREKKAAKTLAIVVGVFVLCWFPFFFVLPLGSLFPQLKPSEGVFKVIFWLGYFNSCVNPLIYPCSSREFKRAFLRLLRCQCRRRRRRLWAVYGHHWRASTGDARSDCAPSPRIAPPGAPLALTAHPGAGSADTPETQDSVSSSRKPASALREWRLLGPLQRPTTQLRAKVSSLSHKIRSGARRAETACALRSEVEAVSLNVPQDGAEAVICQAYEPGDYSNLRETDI
T2 sequence (P43140 whole entry): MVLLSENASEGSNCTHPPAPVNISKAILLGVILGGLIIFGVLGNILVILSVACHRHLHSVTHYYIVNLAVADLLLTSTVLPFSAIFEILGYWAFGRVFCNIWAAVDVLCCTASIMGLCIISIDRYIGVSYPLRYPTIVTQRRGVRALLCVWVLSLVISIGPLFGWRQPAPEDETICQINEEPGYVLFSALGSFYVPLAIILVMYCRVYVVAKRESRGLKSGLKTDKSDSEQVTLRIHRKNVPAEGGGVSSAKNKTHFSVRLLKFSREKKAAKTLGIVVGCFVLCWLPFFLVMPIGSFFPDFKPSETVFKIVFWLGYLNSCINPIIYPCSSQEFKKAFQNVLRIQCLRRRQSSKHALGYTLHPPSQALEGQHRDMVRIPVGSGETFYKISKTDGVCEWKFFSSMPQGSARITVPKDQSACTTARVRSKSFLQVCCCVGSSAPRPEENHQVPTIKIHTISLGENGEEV

[5] = target: T1, Adrenergic receptor alpha-2; test: 50% inhibition of specific [3H]clonidine binding (0.4 nM) to Alpha-2 adrenergic receptors in rat isolated brain membranes; assay type: cell membranes, Membrane
In short: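 Whole rat brain (minus cerebellum) from male Wistar rats (200–250 g), homogenized in ice-cold 50 mM Tris-HCl pH 7.7 and washed twice at 50000g. Bound ligand was collected by rapid filtration and counted. IC50 was derived by log-probit analysis.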

[6] = target: T1, Adrenergic receptor alpha-2; test: Binding affinity against Alpha-2 adrenergic receptor is the ability to inhibit the specific [3H]clonidine binding (0.4 nM) to rat isolated brain membranes by 50% was reported; 9.1*10e-9; assay type: tissue-based, Membrane; in short: as §1
[7] = target: T2, Adrenergic receptor alpha-1; test: Binding affinity against alpha-1 adrenergic receptor is the ability to inhibit the specific [3H]-prazosin binding (0.2 nM) to rat isolated brain membranes by 50% was reported; 4.85*10e-6; assay type: tissue-based, Membrane
In short: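 Whole rat brain (minus cerebellum) from male Wistar rats (200–250 g), homogenized in ice-cold 50 mM Tris-HCl pH 7.7 and washed twice at 50000g. […] Bound ligand was collected by filtration and counted. IC50 was derived by log-probit analysis.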

Rattus norvegicus [8] = test: Hypotensive activity (25% decrease in arterial pressure) after i.v. administration to anesthetized normotensive rats.
[9] = target: T1, Adrenergic receptor alpha-2; test: Binding affinity against Alpha-2 adrenergic receptor is the ability to inhibit the specific [3H]clonidine binding (0.4 nM) to rat isolated brain membranes by 50% was reported; 2.5*10e-8; assay type: tissue-based, Membrane
[10] = target: T2, Adrenergic receptor alpha-1; test: Binding affinity against alpha-1 adrenergic receptor is the ability to inhibit the specific [3H]-prazosin binding (0.2 nM) to rat isolated brain membranes by 50% was reported; 5*10e-4; assay type: tissue-based, Membrane
In short: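 Brain membranes were prepared from male Wistar rats (200–250 g, cerebellum removed) in ice-cold 50 mmol/L Tris-HCl, pH 7.7, with two 50000g spins, and used at 1 mg/mL protein (Lowry). […] Bound label was collected by vacuum filtration and counted. IC50 came from log probit analysis.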

[11] = target: T1, Adrenergic receptor alpha-2; test: Binding affinity against Alpha-2 adrenergic receptor is the ability to inhibit the specific [3H]clonidine binding (0.4 nM) to rat isolated brain membranes by 50% was reported; 1.6*10e-8; set-up: species or system Membrane; in short: as §1

SMILES	pC60 (Rattus norvegicus [3])	IC50 [4]	IC50 [5]	pC25 (Rattus norvegicus [8])	also measured
FC(F)(F)c1ccc(Cl)c(NC2=NCCN2)c1	1.21 uM kg-1	0.47 µM	–	–	logD [1]: 1.54; IC50 [2]: 0.15 µM
CCCN(CCC)C1CCc2ccc(O)cc2C1 (stereo not given)	-0.09 uM kg-1	18 µM	1.2 µM	–	–
Cc1csc(Cl)c1NC1=NCCN1 [TIAMENIDINE]	1.2 uM kg-1	–	–	0.69 uM kg-1	IC50 [6]: 0.0091 µM; IC50 [7]: 4.85 µM
C=CCN1CCc2nc(N)sc2CC1 [TALIPEXOLE]	0.69 uM kg-1	–	–	1.43 uM kg-1	IC50 [9]: 0.025 µM; IC50 [10]: 500 µM
CCCN(CCC)C1CCc2cc(O)c(O)cc2C1 (stereo not given)	0.36 uM kg-1	24 µM	0.087 µM	–	–
c1cc2c(c(NC3=NCCN3)c1)CCCC2 [TRAMAZOLINE]	1.8 uM kg-1	–	–	0.55 uM kg-1	IC50 [11]: 0.016 µM
Brc1c(NC2=NCCN2)ccc2nccnc12 [BRIMONIDINE]	–	–	–	1.55 uM kg-1	–
Cc1cc(C(C)(C)C)c(O)c(C)c1CC1=NCCN1 [OXYMETAZOLINE]	2.24 uM kg-1	–	–	–	logD [1]: -0.32
CCCN(CCC)C1CCc2c(ccc(O)c2O)C1 (stereo not given)	0.54 uM kg-1	15 µM	0.08 µM	–	–
Oc1ccc(NC2=NCCN2)cc1O	2.44 uM kg-1	5.1 µM	–	–	IC50 [2]: 0.014 µM
